From ChEMBL document CHEMBL1165991, “Synthesis and in vitro evaluation of novel 1,2,4-triazine derivatives as neuroprotective agents” (Bioorg Med Chem, 2010) come the findings set out here.

Data set [1] relates to PC-12. In words: Neuroprotective activity in differentiated rat PC12 cells assessed as protection against H2O2-induced apoptosis at 10 uM treated 3 hrs before H2O2 challenge measured after 24 hrs by acridine orange/ethidium bromide double staining method. Type of data set: functional. In short, it runs like this:
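NGF-differentiated PC12 cells were pretreated with compound, then given H2O2 150 μM for 24 h. Cells were harvested, washed in PBS and set to 10^6/ml, then stained with AO/EB (1:1, final 100 μg/ml). Fluorescence microscopy scored viable, early or late apoptotic, and necrotic nuclei in 10 random fields; three repeats.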

The subject of data set [2] is PC-12. As to the kind of experiment: Neuroprotective activity in rat differentiated PC12 cells assessed as protection against H2O2-induced cell death at 10 uM treated 3 hrs before H2O2 challenge measured after 24 hrs by MTT assay relative to control. It is filed as functional. In short, it runs like this:
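Rat PC12 cells grown in DMEM with 10% FBS and penicillin–streptomycin at 37 °C, 5% CO2, then differentiated with NGF (50 ng/ml) every other day for 6 days. Compounds (0.5–20 µM) were added 3 h before H2O2 (150 µM) and kept present for 24 h more. MTT reduction, formazan dissolved in DMSO, A550; % of control cells; mean ± S.D., n = 3.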
(In general: Formazan colour is commonly taken as a measure of viable cells.)

For data set [3], the system named is PC-12. In words: Neuroprotective activity in differentiated rat PC12 cells assessed as decrease of H2O2-induced cleaved caspase 3 level treated 3 hrs before H2O2 challenge measured after 24 hrs by Western blot relative to untreated control. Type of data set: functional. In a few lines:
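PC12 cells grown in DMEM with 10% FBS at 37 °C, 5% CO2, and differentiated with NGF (50 ng/ml) every other day for 6 days. Pretreated 3 h with compound, then H2O2 (150 μM) added with compound for 24 h. Twenty μg protein run on 12% SDS-PAGE and blotted for cleaved caspase-3, reprobed for β-actin. ECL detection, densitometry ratio, median of three independent experiments.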
(A western blot detects proteins with antibodies after separation by electrophoresis.)

Data set [4] has as its system PC-12. In words: Cytotoxicity against rat differentiated PC12 cells at 0.5 to 20 uM after 24 hrs by MTT assay. It is filed as cell-based. To be noted: pc-12, 24 h. In a few lines:
(§1)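 PC12 cells grown in DMEM with 10% FBS and penicillin–streptomycin at 37 °C, 5% CO2. Differentiated cells were primed with NGF 50 ng/ml every other day for 6 days; undifferentiated cells had no NGF. Compound 0.5–20 μM without H2O2; MTT read at 24 h. Formazan dissolved in DMSO, A550 as % of control; mean ± S.D., n = 3.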

Data set [5] concerns PC-12. In words: Neuroprotective activity in differentiated rat PC12 cells assessed as inhibition of H2O2-induced NF-kappaB nucleus accumulation treated 3 hrs before H2O2 challenge measured after 24 hrs by Western blot relative to untreated control. Type of data set: functional. In short, it runs like this: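 Differentiated PC12 cells were pretreated 3 h with compound, then given H2O2 150 μM for 24 h. Nuclear protein (20 μg) was run on 12% SDS–PAGE, blotted to PVDF, probed with anti-NF-κB and reprobed for β-actin, with ECL detection. Band densities were taken as a ratio; median of three independent experiments.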

The subject of data set [6] is PC-12. In words: Neuroprotective activity in rat undifferentiated PC12 cells assessed as protection against H2O2-induced cell death at 10 uM treated 3 hrs before H2O2 challenge measured after 24 hrs by MTT assay relative to control. Type of data set: functional. In short, it runs like this: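 Undifferentiated rat PC12 cells, grown in DMEM with 10% FBS and penicillin–streptomycin at 37 °C, 5% CO2, were seeded in 96-well plates. They were pretreated 3 h with compounds (0.5–20 µM), then exposed to H2O2 for 24 h. Viability was read by MTT reduction, formazan dissolved in DMSO, A550, as % of control; mean ± S.D., n = 3.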

The subject of data set [7] is PC-12. In words: Cytotoxicity against rat undifferentiated PC12 cells at 0.5 to 20 uM after 24 hrs by MTT assay. It is filed as cell-based. The settings on record: pc-12, 24 h. In a few lines:
as §1

In data set [8] the test system is PC-12. As to the kind of experiment: Neuroprotective activity in rat differentiated PC12 cells assessed as protection against H2O2-induced cell death at 0.5 to 20 uM treated 3 hrs before H2O2 challenge measured after 24 hrs by MTT assay relative to control. Type of data set: functional, cell-based. In a few lines: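 NGF-differentiated PC12 cells (50 ng/ml every other day, 6 days) were pretreated 3 h with compound at 0.5–20 μM, then given H2O2 150 μM with compound for a further 24 h. Viability by MTT: formazan in DMSO, A550, expressed as % of control cells; mean ± S.D., n = 3.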

Data set [9] relates to PC-12. In words: Neuroprotective activity in rat NGF treated differentiated PC12 cells assessed as restoration of H2O2-induced detached from culture plate at 10 uM treated 3 hrs before H2O2 challenge measured after 24 hrs by fluorescence microscopy analysis. It is filed as functional, cell-based. In a few lines: (§2)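 PC12 cells were differentiated with NGF 50 ng/ml for 6 days, pretreated 3 h with compound, then exposed to H2O2 150 μM for 24 h. Morphology was judged by microscopy: cell shape, attachment to the plate surface and inter-neuronal networks.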

For data set [10], the system named is PC-12. In words: Neuroprotective activity in rat NGF treated differentiated PC12 cells assessed as restoration of H2O2-induced neuronal shape change at 10 uM treated 3 hrs before H2O2 challenge measured after 24 hrs by fluorescence microscopy analysis. Type of data set: functional, cell-based. In a few lines: as §2
In data set [11] the test system is PC-12. In words: Neuroprotective activity in rat NGF treated differentiated PC12 cells assessed as restoration of H2O2-induced network changes at 10 uM treated 3 hrs before H2O2 challenge measured after 24 hrs by fluorescence microscopy analysis. Type of data set: functional, cell-based. In a few lines: as §2

Calls of active or inactive are those of the source. The rule behind the calls is not given here.

Consider `CCCSc1nnc(-c2ccc(Cl)cc2)c(-c2ccc(Cl)cc2)n1`, for which the Activity in data set [1] is listed as 40%; in data set [2], 45%; in [4] it was “Non-toxic”; in data set [6] it was 60%; in [7] it was “Non-toxic”. Moreover, the “fold change (FC)” value is given as 1.92 in data set [3] and 1.89 in data set [5].

Consider `CCCCSc1nnc(-c2ccccc2)c(-c2ccccc2)n1`, for which, in data set [8], the outcome was inactive.

As to `CCSc1nnc(-c2ccc(Cl)cc2)c(-c2ccc(Cl)cc2)n1`, the Activity in [1] is listed as 40%; in data set [4], “Non-toxic”; in data set [6], 58%; in data set [7], “Non-toxic”. For the same molecule, the “fold change (FC)” value in data set [3] and in data set [5] was 2 each time.

In the case of `CSc1nnc(-c2ccccc2)c(-c2ccccc2)n1`, the Activity is 35% in [1]; 47% in [2]; “Non-toxic” in [4]; 53% in [6]; “Non-toxic” in data set [7]. The fold change (FC) amounted to 1.91 in data set [3] and 1.79 in [5].

Take `CSc1nnc(-c2ccc(Cl)cc2)c(-c2ccc(Cl)cc2)n1`: the result in [9], in [10] and in data set [11] was Active. The Activity in data set [1] is reported as 20%; in data set [2] it was 83%; in [4], “Non-toxic”; in [6], 88%; in data set [7], “Non-toxic”. Also, the results for the “fold change (FC)” value in [3] and in [5] were 4.59 and 4.04, respectively.

`CCCCSc1nnc(-c2ccc(Cl)cc2)c(-c2ccc(Cl)cc2)n1`: the Activity in [1] was 40%; in data set [2], 50%; in [4], “Non-toxic”; in data set [6] it was 63%; in data set [7] it was “Non-toxic”. Moreover, the “fold change (FC)” value in data set [3] was determined as 1.83; in data set [5], 1.78.

`CCCSc1nnc(-c2ccccc2)c(-c2ccccc2)n1`: the result in data set [9], in data set [10], in data set [8] and in data set [11] was inactive.

With `CCSc1nnc(-c2ccccc2)c(-c2ccccc2)n1`, the Activity was 45% in data set [1]; 54% in data set [2]; “Non-toxic” in data set [4]; 59% in data set [6]; “Non-toxic” in [7]. For the same molecule, the “fold change (FC)” value is reported as 1.64 in data set [3] and 1.56 in data set [5].
